A short description of assay [1]: Cytotoxicity against human U87 cells assessed as growth inhibition at 25 uM after 72 hrs by MTT assay relative to control. In kind it is functional, U-87MG ATCC. The settings on record: U-87 MG, read-out: GI. An outline of the steps:
(§1)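 Cells in logarithmic growth kept in DMEM with 10% FBS, 10 mM sodium bicarbonate, penicillin 100 IU/mL, glutamine 4 mM, at 37 °C under 5% CO2. Plated in duplicate at 2500–4000 cells/well. Compound (30 mM DMSO stock) added 24 h after plating. MTT read at 540 nm after 72 h exposure.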
A general note: Tetrazolium assays rely on reduction of a dye to a coloured formazan, in cell work by metabolically active cells.

The nature of assay [2]: Cytotoxicity against mouse SMA cells assessed as growth inhibition at 25 uM after 72 hrs by MTT assay relative to control. In kind it is functional. The note with it: read-out: GI. An outline of the steps:
as §1

A short description of assay [3]: Cytotoxicity against human MIA cells assessed as growth inhibition at 25 uM after 72 hrs by MTT assay relative to control. Format: functional. The note with it: read-out: GI. An outline of the steps:
as §1

A short description of assay [4]: Cytotoxicity against human SJ-G2 cells assessed as growth inhibition at 25 uM after 72 hrs by MTT assay relative to control. Format: functional. The note with it: SJ-G2, 72 h, read-out: GI. An outline of the steps:
as §1

Assay [5] in a line: Cytotoxicity against human BE(2)-C cells assessed as growth inhibition at 25 uM after 72 hrs by MTT assay relative to control. Format: functional. The settings on record: read-out: GI. An outline of the steps:
as §1

Assay [6] concerns DU-145. Put plainly: Cytotoxicity against human DU145 cells assessed as growth inhibition at 25 uM after 72 hrs by MTT assay relative to control. The settings on record: DU-145, 72 h, read-out: GI. Format: functional. An outline of the steps:
as §1

The test system of assay [7] is A-431. Put plainly: Cytotoxicity against human A431 cells assessed as growth inhibition at 25 uM after 72 hrs by MTT assay relative to control. In kind it is functional. The note with it: A-431, 72 h, read-out: GI. An outline of the steps: as §1
Assay [8] is described as follows: Cytotoxicity against human H460 cells assessed as growth inhibition at 25 uM after 72 hrs by MTT assay relative to control. Format: functional. The settings on record: NCI-H460, 72 h, read-out: GI. An outline of the steps: as §1
Assay [9] deals with A2780. Put plainly: Cytotoxicity against human A2780 cells assessed as growth inhibition at 25 uM after 72 hrs by MTT assay relative to control. In kind it is functional. The note with it: A2780, 72 h, read-out: GI. An outline of the steps: as §1
For assay [10], the system named is MCF7. The assay is described as follows: Cytotoxicity against human MCF7 cells assessed as growth inhibition at 25 uM after 72 hrs by MTT assay relative to control. Format: functional. The note with it: MCF7, 72 h, read-out: GI. An outline of the steps:
as §1

For assay [11], the system named is SW480. Put plainly: Cytotoxicity against human SW480 cells assessed as growth inhibition at 25 uM after 72 hrs by MTT assay relative to control. Format: functional. The note with it: SW480, 72 h, read-out: GI. An outline of the steps: as §1
Assay [12] relates to HT-29. The assay is described as follows: Cytotoxicity against human HT-29 cells assessed as growth inhibition at 25 uM after 72 hrs by MTT assay relative to control. The note with it: HT-29, 72 h, read-out: GI. Format: functional. An outline of the steps: as §1
Assay [13] is described as follows: Cytotoxicity against human U87 cells assessed as growth inhibition after 72 hrs by MTT assay. Format: functional, U-87MG ATCC. The note with it: U-87 MG. An outline of the steps:
as §1

Assay [14] in a line: Cytotoxicity against mouse SMA cells assessed as growth inhibition after 72 hrs by MTT assay. Format: functional. An outline of the steps:
as §1

The nature of assay [15]: Cytotoxicity against human SJ-G2 cells assessed as growth inhibition after 72 hrs by MTT assay. In kind it is functional. The note with it: SJ-G2, 72 h. An outline of the steps:
as §1

A short description of assay [16]: Cytotoxicity against human MIA cells assessed as growth inhibition after 72 hrs by MTT assay. Format: functional. An outline of the steps:
as §1

Assay [17] can be described thus: Cytotoxicity against human BE(2)-C cells assessed as growth inhibition after 72 hrs by MTT assay. Format: functional. An outline of the steps: as §1
Assay [18] concerns DU-145. Put plainly: Cytotoxicity against human DU145 cells assessed as growth inhibition after 72 hrs by MTT assay. In kind it is functional. The note with it: DU-145, 72 h. An outline of the steps:
as §1

Assay [19] can be described thus: Cytotoxicity against human H460 cells assessed as growth inhibition after 72 hrs by MTT assay. Format: functional. The note with it: NCI-H460, 72 h. An outline of the steps:
as §1

The test system of assay [20] is A-431. The assay is described as follows: Cytotoxicity against human A431 cells assessed as growth inhibition after 72 hrs by MTT assay. The note with it: A-431, 72 h. In kind it is functional. An outline of the steps:
as §1

The subject of assay [21] is A2780. Put plainly: Cytotoxicity against human A2780 cells assessed as growth inhibition after 72 hrs by MTT assay. In kind it is functional. The note with it: A2780, 72 h. An outline of the steps: as §1
Assay [22] concerns MCF7. The assay is described as follows: Cytotoxicity against human MCF7 cells assessed as growth inhibition after 72 hrs by MTT assay. In kind it is functional. The note with it: MCF7, 72 h. An outline of the steps:
as §1

Assay [23] has as its system SW480. Put plainly: Cytotoxicity against human SW480 cells assessed as growth inhibition after 72 hrs by MTT assay. In kind it is functional. The note with it: SW480, 72 h. An outline of the steps:
as §1

For assay [24], the system named is HT-29. Put plainly: Cytotoxicity against human HT-29 cells assessed as growth inhibition after 72 hrs by MTT assay. The settings on record: HT-29, 72 h. Format: functional. An outline of the steps: as §1

Where only a bound is given, the exact number is not on record here.

Regarding `O=C(NCCCCc1ccccc1)c1ccc[nH]1`, the inhibition of growth at 25 µM was < 0% in assay [1]; 6% in [2]; 15% in [3]; 8% in assay [4]; < 0% in assay [5]; 10% with DU-145 [6]. In addition, the inhibition of growth at 25 µM with A-431 [7] was 12%; in assay [8], 11%; with A2780 [9], 13%; with MCF7 [10] it was 23%; with SW480 [11], < 0%; in the assay with HT-29 [12], 16%.

`O=C(NCCCc1ccccc1)c1ccc[nH]1`: the inhibition of growth at 25 µM in assay [1] was 11%; in assay [2] it was 8%; in assay [3], 10%; in assay [4], 0%; in assay [5], < 0%; in the assay with DU-145 [6] it was < 0%. Further, the inhibition of growth at 25 µM was determined as 1% with A-431 [7]; 13% in assay [8]; 10% in the assay with A2780 [9]; 21% in the assay with MCF7 [10]; 7% in the assay with SW480 [11]; 16% in the assay on HT-29 [12].

For the compound `O=C(NCc1ccc(-c2ccccc2)cc1)c1ccc[nH]1`, the GI50 in [13] is 11 µM; in assay [14], 21 µM; in [15], > 50 µM; in assay [16], 6.5 µM; in assay [17], 11 µM; in the assay with DU-145 [18] it was 6.5 µM. Besides, the GI50 in [19] is > 50 µM; in the assay on A-431 [20], 5.8 µM; with A2780 [21], 11 µM; with MCF7 [22], 5.7 µM; with SW480 [23], 4.3 µM; with HT-29 [24], 4.3 µM. Moreover, the inhibition of growth at 25 µM in assay [1] is 77%; in [2] it was 53%; in assay [3], 74%; in [4], 33%; in [5], 72%; in the assay with DU-145 [6], 87%. The inhibition of growth at 25 µM with A-431 [7] was 81%; in assay [8] it was 59%; with A2780 [9] it was 58%; in the assay with MCF7 [10], 79%; with SW480 [11], 93%; in the assay with HT-29 [12], 78%.

Turning to `O=C(NCc1ccc(-c2ccccc2)cc1)c1cc(Br)c(Br)[nH]1`, the GI50 is > 50 µM in [13]; 17 µM in assay [14]; > 50 µM in assay [15]; 3.4 µM in assay [16]; 4.2 µM in assay [17]; 2.6 µM in the assay with DU-145 [18]. The GI50 in [19] was found to be 21 µM; in the assay with A-431 [20], 3.7 µM; in the assay on A2780 [21] it was 6.4 µM; with MCF7 [22], 3.1 µM; with SW480 [23], 2.4 µM; with HT-29 [24], 3.4 µM. For the same compound, the inhibition of growth at 25 µM was 58% in [1]; 59% in assay [2]; 82% in [3]; 17% in assay [4]; 57% in assay [5]; 64% in the assay on DU-145 [6]. Moreover, the inhibition of growth at 25 µM in the assay on A-431 [7] was determined as 90%; in [8], 61%; in the assay on A2780 [9], 66%; with MCF7 [10], 70%; in the assay with SW480 [11], 97%; in the assay on HT-29 [12], 78%.

Regarding `O=C(NCCc1ccccc1)c1cc(Br)c(Br)[nH]1`, the inhibition of growth at 25 µM in [1] is < 0%; in assay [2], 53%; in assay [3], 19%; in [4], 22%; in assay [5], 62%; in the assay with DU-145 [6] it was < 0%. Further, the inhibition of growth at 25 µM in the assay on A-431 [7] was 7%; in assay [8], 19%; in the assay with A2780 [9] it was 58%; with MCF7 [10] it was 70%; in the assay on SW480 [11], 1%; in the assay on HT-29 [12] it was 46%.

As to `O=C(NCCCc1ccccc1)c1cc(Br)c(Br)[nH]1`, the inhibition of growth at 25 µM was < 0% in assay [1]; 45% in assay [2]; 21% in assay [3]; 8% in [4]; < 0% in assay [5]; < 0% in the assay with DU-145 [6]. In addition, the inhibition of growth at 25 µM was 5% in the assay on A-431 [7]; 25% in assay [8]; 48% in the assay with A2780 [9]; 63% with MCF7 [10]; < 0% with SW480 [11]; 41% in the assay on HT-29 [12].

As to `O=C(NCCCCc1ccccc1)c1cc(Br)c(Br)[nH]1`, the inhibition of growth at 25 µM was < 0% in assay [1]; 40% in [2]; 34% in [3]; 14% in assay [4]; < 0% in assay [5]; 19% in the assay with DU-145 [6]. The inhibition of growth at 25 µM with A-431 [7] was 24%; in assay [8], 17%; with A2780 [9], 56%; in the assay on MCF7 [10] it was 70%; with SW480 [11], < 0%; in the assay on HT-29 [12], 41%.

Turning to `O=C(NCc1ccc(Cl)cc1)c1ccc[nH]1`, the inhibition of growth at 25 µM in [1] was 4%; in assay [2] it was 10%; in assay [3] it was 1%; in assay [4] it was < 0%; in assay [5], < 0%; with DU-145 [6] it was < 0%. Besides, the inhibition of growth at 25 µM in the assay with A-431 [7] is < 0%; in assay [8], < 0%; in the assay on A2780 [9], 2%; in the assay with MCF7 [10] it was 10%; in the assay on SW480 [11] it was 4%; in the assay with HT-29 [12], 10%.

Turning to `O=C(NCc1ccc(Cl)c(Cl)c1)c1ccc[nH]1`, the inhibition of growth at 25 µM in [1] is 4%; in assay [2], 17%; in assay [3], < 0%; in assay [4], 11%; in [5], < 0%; in the assay with DU-145 [6], < 0%. For the same compound, the inhibition of growth at 25 µM with A-431 [7] was 6%; in [8], 14%; in the assay with A2780 [9], 15%; in the assay with MCF7 [10], 7%; with SW480 [11] it was < 0%; with HT-29 [12], 14%.

As to `O=C(NCCc1ccccc1)c1ccc[nH]1`, the inhibition of growth at 25 µM is 9% in assay [1]; 7% in [2]; < 0% in assay [3]; 2% in assay [4]; < 0% in [5]; 5% in the assay on DU-145 [6]. Further, the inhibition of growth at 25 µM in the assay on A-431 [7] turned out to be 5%; in [8], 5%; in the assay with A2780 [9], 6%; with MCF7 [10] it was 7%; with SW480 [11], 9%; with HT-29 [12], 9%.

The term GI50 denotes the concentration giving 50% growth inhibition.

The values are drawn from ChEMBL document CHEMBL3112444, “Synthesis and anticancer activity of focused compound libraries from the natural product lead, oroidin” (2014).
